We go through 42 compounds from PubChem BioAssay AID552 (SRMLSC, 2006).

Hit rate of the full screen: of about 20,000 compounds, about 10 (0.05%) were called active. This is one part of a sample in which actives are shown more often than they occur. No stated cut-off is given here; in the data, active means inhibition above about 40%; inactive means the rest.

The nature of this assay: antibacterial activity on E. coli BW25113 – strain BW25113 wild type, absorbance readout, primary screen (AID 552).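 Further: bacteria exposed to compound for 20 hours at 37 °C.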 Particulars: E. coli BW25113 growth inhibition, OD600; at 10 µM; hits give high values. An outline of the steps: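 Material: bacterial strain in a whole-cell growth screen; Amount: inoculum from a 1:1000 dilution of a 1.5 h subculture; Buffer or medium: LB plus kanamycin 50 µg/mL; Dosing: one dose, 10 µM final; Times: compound exposure of 20 h at 37 °C; Measured by: absorbance at 615 nm as a measure of bacterial growth.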
As for `COc1ccc(OC)c(C(=O)c2ccc(C(=O)O)cc2)c1`, the inhibition (as a rule, the relative decrease from the control value, in per cent) is -4.3% (inactive). Under `COC(=O)CN(c1nc(C)c(Cl)c(OC)n1)S(=O)(=O)c1ccc(C)cc1` stands -1.76% (inactive); under `COC(=O)Nc1ccc(S(=O)(=O)N(C)CC(F)(F)C(F)F)cc1`, -3.1% (inactive). For `CC12CCC(C(=O)N3CCN(c4ncccn4)CC3)(c3nc4ccccc4nc31)C2(C)C` (configuration not stated), the inhibition was -25.6% (inactive). For the compound `Cc1noc(C)c1C(=O)Nc1ccccn1`, the inhibition is -22.1% (inactive).

Consider `Cc1cc(C(=O)Nc2c(C)n(C)n(-c3ccccc3)c2=O)cs1`, for which the inhibition is -12.7% (inactive). The value for `COc1ccc(NC(=O)CCNC(=O)Cn2ccc3ccccc3c2=O)c(OC)c1` was -0.805% (inactive); that for `CCOC(=O)c1c(N)c(C#N)nn1-c1ccccc1C(=O)OC` was -8.34% (inactive); that for `COC(=O)C1=C(C)Nc2ncnn2C1c1ccco1` (configuration not stated) was -13.1% (inactive). `CC(C)COC(=O)C1C2C=CC3(CN(C(C)c4ccc(Br)cc4)C(=O)C13)O2` (configuration not stated): the inhibition was 15.3% (inactive). Under `CCN1CCN(C(=O)CN(C)S(=O)(=O)c2ccc(OC)cc2)CC1` stands -16.9% (inactive).

In the case of `COC(=O)c1ccc(C2CC(=O)Nc3cc(OC)c(OC)cc32)cc1` (configuration not stated), the inhibition is -20.6% (inactive). `Cc1cc(C(=O)NCCCc2ccccc2)no1`: the inhibition is -3.97% (inactive). `CCOC(=O)C1CCN(C(=O)Cn2cc(C#N)c3ccccc32)CC1`: the inhibition was 6.78% (inactive). `O=C1C2(c3ccccc3)CN(CCCO)CC1(c1ccccc1)CN(CCCO)C2`: the inhibition is -16.6% (inactive). With `COc1ccc(OC)c(S(=O)(=O)Nc2ccccc2F)c1`, the inhibition was -13.8% (inactive). Take `COC(=O)c1ccc(Oc2nc(Nc3ccc(F)cc3)nc(N3CCCC3)n2)cc1`: the inhibition is -16.9% (inactive). The value for `CC(=O)NCCc1ccc(S(=O)(=O)N(C)C2CCS(=O)(=O)C2)cc1` (configuration not stated) was -15.7% (inactive); that for `CC1CC(C)CN(CC(=O)Nc2ccc(S(N)(=O)=O)cc2)C1` (configuration not stated) was 0.613% (inactive); that for `CCOc1ccc(Cn2nnc(C(=O)Nc3ccc(OC)cc3OC)c2N)cc1` was 1.62% (inactive).

Take `NC(=O)CSc1oc(-c2cccs2)nc1S(=O)(=O)c1ccccc1`: the inhibition was -19.6% (inactive). In the case of `Cc1cc(C)nc(NC(=O)C(C)N2C(=O)c3ccccc3C2=O)n1` (configuration not stated), the inhibition is -17.9% (inactive). The value for `O=C(OCC(O)C(O)COC(=O)c1ccccc1)c1ccccc1` (configuration not stated) was -18.9% (inactive); that for `O=C(c1ccccc1-c1ccccc1)N1CCOCC1` was -14.8% (inactive); that for `O=C(CCN1C(=O)c2ccccc2C1=O)NCCN1CCOCC1` was 0.59% (inactive).

On to `COc1ccccc1-c1nc(C(F)(F)F)c(OC)o1`, for which the inhibition was -5.84% (inactive). For the compound `COc1ccccc1N1CCN(C(=O)c2cc(-c3ccc(Cl)c(Cl)c3)on2)CC1`, the inhibition is -2.37% (inactive). In the case of `COc1ccc(CCNS(=O)(=O)c2ccc(C(=O)NCc3ccco3)cc2)cc1OC`, the inhibition is 8.04% (inactive).

On to `CS(=O)(=O)N(Cc1nc2sc3c(c2c(=O)[nH]1)CCCC3)C1CCCCC1`, for which the inhibition was 9.07% (inactive). Take `CCn1cc(NC(=O)Nc2ccc(OC)c(OC)c2)c(C(N)=O)n1`: the inhibition was -17.1% (inactive). Take `COc1ccccc1-c1cc(C(=O)NCCCn2ccnc2)no1`: the inhibition was -4.16% (inactive). `CC(C)c1ccc(N2CC(C(=O)Nc3nccs3)CC2=O)cc1` (configuration not stated): the inhibition is 2.9% (inactive). On to `N#CC1=C(N)C(C#N)(C#N)[C@H](c2ccsc2)[C@H]2COCC=C12`, for which the inhibition is -0.035% (inactive). With `CCN(Cc1nc2ccccc2c(=O)[nH]1)Cc1cc(=O)oc2cc(C)c(C)cc12`, the inhibition was -2.52% (inactive). Under `COc1c(C(=O)N2CCCC2)ccc2ccccc12` stands -8.42% (inactive); under `CCc1ccccc1NC(=O)CSc1nnc([C@@H](NC(=O)OC(C)(C)C)C(C)CC)o1` (some centres not stated), -15.5% (inactive); under `COc1ccc(-c2noc(COc3ccc(Cl)c(C)c3)n2)cc1`, 15.8% (inactive). Turning to `Cc1cc(Cl)c(S(=O)(=O)NCCC(=O)O)cc1OCC(N)=O`, the inhibition is -0.81% (inactive). Regarding `COCCn1c(-c2ccc(OC)c(OC)c2)nc2ccccc21`, the inhibition is -1.61% (inactive). In the case of `CCOc1ccc(-c2nnn(CC(=O)N3CCN(c4ccc(F)cc4)CC3)n2)cc1OCC`, the inhibition is -5.75% (inactive). Under `Cc1cc(NC(=O)Cn2nc(C(F)(F)F)c3c2CCCC3)no1` stands -16.9% (inactive); under `CCc1ccc(CCC(=O)Nc2ccc(S(N)(=O)=O)cc2)o1`, -21.2% (inactive).
